Series [1] in a line: Toxicity against human erythrocytes assessed as hemolysis at 100 uM after 1 hr. The class given is cell-based, Erythrocyte. Conditions: read-out: Activity. The gist of the method: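 Heparinized fresh human blood washed three times in PBS (200 × g, 2 min), mixed with compound in PBS to 4% hematocrit. Incubated 1 h at 37°C with stirring, then centrifuged. Supernatant absorbance read at 460 nm. PBS alone gave baseline and 0.4% Triton X-100 gave 100% lysis. At least two independent experiments.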

Another series has as its system MDCK. Kind of series: Cytotoxicity against dog MDCK cells after 3.5 hrs by Alamar blue assay. Conditions: Canis lupus familiaris. The class given is cell-based. In a few lines: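 Cells grown to confluence (~3 days) with different compound concentrations in parallel cultures. Viability then read by Alamar blue fluorescence 3.5 h after dye addition. Cycloheximide 10 µM added at start as positive control. IC50 taken as concentration reducing viability by 50%. At least two independent experiments in duplicate.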
For orientation: The colour change of resazurin is a common sign of viable cells or microbes.

Series [2] is described as follows: Ratio of LC50 for erythrocytes to IC50 for Plasmodium falciparum W2. Type of series: functional.
A short description of series [3]: Ratio of IC50 for dog MDCK cells to IC50 for Plasmodium falciparum W2. The class given is functional.
The subject of a further series is Plasmodium falciparum. Kind of series: Antiplasmodial activity against Plasmodium falciparum W2 as reduced [3H]hypoxanthine uptake after 18 hrs.

Structures are written as SMILES.

The term IC50 denotes the concentration that inhibits the measured activity by half. A lower IC50 goes with inhibition by little substance.

As for `CCCCCCCCCCCC(=O)NC(CCCCN)C(=O)NCCCCCCCCCCCC(=O)NC(CCCCN)C(=O)NCCCCCCCCCCCC(=O)NC(CCCCN)C(=O)O` (stereo not given), the hemolysis at 1 h, 100 µM in series [1] came out at 13.3%. Besides, the IC50 with MDCK amounted to 75 µM; in the series with Plasmodium falciparum, 0.85 µM. In addition, the “Ratio LC50/IC50” value in series [2] is listed as 442. Moreover, the “Ratio IC50” value in series [3] is 88.

For `NCCCCC(N)C(=O)NCCCCCCCCCCCC(=O)NC(CCCCN)C(=O)O` (stereo not given), the hemolysis at 1 h, 100 µM in series [1] is less than 0.1%. Also, the results for the IC50 with MDCK and in the series on Plasmodium falciparum were greater than 800 µM and 68.2 µM, respectively. Besides, the “Ratio LC50/IC50” value in series [2] was greater than 700. The “Ratio IC50” value in series [3] is reported as greater than 12.

As for `NCCCCCCCCCCCC(=O)NC(CCCCN)C(=O)NCCCCCCCCCCCC(=O)NC(CCCCN)C(=O)O` (stereo not given), the hemolysis at 1 h, 100 µM in series [1] came to 0.14%. For the same molecule, the IC50 in the series with MDCK was greater than 150 µM; in the series on Plasmodium falciparum, 4.63 µM. For the same molecule, the “Ratio LC50/IC50” value in series [2] is listed as 7714. In addition, the “Ratio IC50” value in series [3] is greater than 32.

For the molecule `NCCCCCCCCCCCC(=O)NC(CCCCN)C(=O)NCCCCCCCCCCCC(=O)NC(CCCCN)C(=O)NCCCCCCCCCCCC(=O)NC(CCCCN)C(=O)O` (stereo not given), the hemolysis at 1 h, 100 µM in series [1] turned out to be 3.4%. Also, the IC50 stood at 91 µM in the series with MDCK and 0.14 µM with Plasmodium falciparum. For the same molecule, the “Ratio LC50/IC50” value in series [2] was 10734. Further, the “Ratio IC50” value in series [3] was found to be 650.

In the case of `NCCCCCCCCCCCC(=O)NC(CCCCN)C(=O)NCCCCCCCCCCCC(=O)NC(CCCCN)C(=O)NCCCCCCCCCCCC(=O)NC(CCCCN)C(=O)NCCCCCCCCCCCC(=O)NC(CCCCN)C(=O)O` (stereo not given), the hemolysis at 1 h, 100 µM in series [1] was found to be 24.6%. For the same molecule, the half-inhibitory concentration (IC50) is greater than 75 µM in the series on MDCK and 1.59 µM in the series with Plasmodium falciparum. Besides, the “Ratio LC50/IC50” value in series [2] turned out to be 126. Moreover, in series [3], the “Ratio IC50” value is given as greater than 47.

For `CCCCCCCCCCCC(=O)NC(CCCCN)C(=O)NCCCCCCCCCCCC(=O)NC(CCCCN)C(=O)O` (stereo not given), in series [1], the hemolysis at 1 h, 100 µM turned out to be 4.9%. The IC50 in the series with MDCK was greater than 100 µM; with Plasmodium falciparum, 3.54 µM. Further, the “Ratio LC50/IC50” value in series [2] is listed as 288. Moreover, the “Ratio IC50” value in series [3] is listed as greater than 28.

Regarding `NCCCCC(N)C(=O)NCCCCCCCCCCCC(=O)NC(CCCCN)C(=O)NCCCCCCCCCCCC(=O)NC(CCCCN)C(=O)O` (stereo not given), the hemolysis at 1 h, 100 µM in series [1] is less than 0.1%. The IC50 is greater than 400 µM in the series with MDCK and 7.85 µM in the series with Plasmodium falciparum. In series [2], the “Ratio LC50/IC50” value was greater than 6300. The “Ratio IC50” value in series [3] is reported as greater than 51.

Consider `CCCCCCCCCCCC(=O)NC(CCCCN)C(=O)NCCCCCCCCCCCC(=O)NC(CCCCN)C(=O)NCCCCCCCCCCCC(=O)NC(CCCCN)C(=O)NCCCCCCCCCCCC(=O)NC(CCCCN)C(=O)O` (stereo not given), for which, in series [1], the hemolysis at 1 h, 100 µM is 26.1%. Also, the IC50 with MDCK was found to be 37 µM; with Plasmodium falciparum, 0.08 µM. Also, the “Ratio LC50/IC50” value in series [2] is recorded as 2317. Moreover, the “Ratio IC50” value in series [3] amounted to 1052.

Take `NCCCCC(N)C(=O)NCCCCCCCCCCCC(=O)NC(CCCCN)C(=O)NCCCCCCCCCCCC(=O)NC(CCCCN)C(=O)NCCCCCCCCCCCC(=O)NC(CCCCN)C(=O)O` (stereo not given): the hemolysis at 1 h, 100 µM in series [1] amounted to 2.3%. Further, the 50% inhibitory concentration (IC50) in the series on MDCK was greater than 270 µM; in the series on Plasmodium falciparum it was 1.72 µM. For the same molecule, in series [2], the “Ratio LC50/IC50” value came out at 1263. For the same molecule, the “Ratio IC50” value in series [3] is listed as greater than 157.

The values above are taken from ChEMBL document CHEMBL1143839, “Antiplasmodial activity of lauryl-lysine oligomers” (Antimicrob Agents Chemother, 2007).
